Test results: ChEMBL document CHEMBL4673235, “Synthesis and biological evaluation of ethacrynic acid derivatives bearing sulfonamides as potent anti-cancer agents” (Bioorg Med Chem Lett, 2020)

Legend:
HL-60 [1] = assay: Cytotoxicity against human HL-60 cells assessed as reduction in cell viability by CellTiter Glo luminescent assay; assay type: functional, cell-based
How it was run: (§1)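 CellTiter-Glo luminescent read-out of cellular ATP, taken as proportional to viable cell number; percentage viability measured and IC50 derived. MRC5 used as normal (non-cancer) line.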

HL-60 [2] = assay: Cytotoxicity against human HL-60 cells assessed as cell viability at 10 uM by CellTiter Glo luminescent assay relative to control; assay type: functional; settings: read-out: Activity
How it was run: (§2)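 Single-concentration screen at 10 µM; percentage viability measured by CellTiter-Glo luminescent quantitation of ATP in metabolically active cells.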

HCT-116 [3] = assay: Cytotoxicity against human HCT-116 cells assessed as cell viability at 10 uM by CellTiter Glo luminescent assay relative to control; assay type: functional; settings: read-out: Activity; how it was run: as §2
[4] = Selectivity index, ratio of IC50 for human MRC5 cells to IC50 for human SK-OV-3 cells by CellTiter Glo luminescent assay; assay type: toxicity; settings: MRC5 cells versus SK-OV-3 cells, read-out: Ratio IC50
How it was run: (§3)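 Safety ratio computed as IC50 in MRC5 normal cells divided by IC50 in the cancer line, both from CellTiter-Glo ATP-luminescence viability assays.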

SK-OV-3 = assay: Cytotoxicity against human SK-OV-3 cells assessed as reduction in cell viability by CellTiter Glo luminescent assay; assay type: functional, cell-based; how it was run: as §1
[5] = Selectivity index, ratio of IC50 for human MRC5 cells to IC50 for human U-87 MG cells by CellTiter Glo luminescent assay; assay type: toxicity; settings: MRC5 cells versus U-87 MG cells, read-out: Ratio IC50; how it was run: as §3
[6] = Selectivity index, ratio of IC50 for human MRC5 cells to IC50 for human A549 cells by CellTiter Glo luminescent assay; assay type: toxicity; settings: MRC5 cells versus A549 cells, read-out: Ratio IC50; how it was run: as §3
[7] = Selectivity index, ratio of IC50 for human MRC5 cells to IC50 for human HL60 cells by CellTiter Glo luminescent assay; assay type: toxicity; settings: MRC5 cells versus HL60 cells, read-out: Ratio IC50
PC-3 = assay: Cytotoxicity against human PC-3 cells assessed as reduction in cell viability by CellTiter Glo luminescent assay; assay type: functional, cell-based; how it was run: as §1
[8] = Selectivity index, ratio of IC50 for human MRC5 cells to IC50 for human HCT-116 cells by CellTiter Glo luminescent assay; assay type: toxicity; settings: MRC5 cells versus HCT-116 cells, read-out: Ratio IC50; how it was run: as §3
[9] = Selectivity index, ratio of IC50 for human MRC5 cells to IC50 for human MCF7 cells by CellTiter Glo luminescent assay; assay type: toxicity; settings: MRC5 cells versus MCF7 cells, read-out: Ratio IC50; how it was run: as §3
MRC5 = assay: Cytotoxicity against human MRC5 cells assessed as reduction in cell viability by CellTiter Glo luminescent assay; assay type: cell-based; how it was run: as §1
[10] = Selectivity index, ratio of IC50 for human MRC5 cells to IC50 for human PC-3 cells by CellTiter Glo luminescent assay; assay type: toxicity; settings: MRC5 cells versus PC-3 cells, read-out: Ratio IC50; how it was run: as §3
HCT-116 [11] = assay: Cytotoxicity against human HCT-116 cells assessed as reduction in cell viability by CellTiter Glo luminescent assay; assay type: functional, cell-based; how it was run: as §1
U-87 MG = assay: Cytotoxicity against human U-87 MG cells assessed as reduction in cell viability by CellTiter Glo luminescent assay; assay type: functional, cell-based, U-87MG ATCC; how it was run: as §1
A549 = assay: Cytotoxicity against human A549 cells assessed as reduction in cell viability by CellTiter Glo luminescent assay; assay type: functional, cell-based; how it was run: as §1
MCF7 = assay: Cytotoxicity against human MCF7 cells assessed as reduction in cell viability by CellTiter Glo luminescent assay; assay type: functional, cell-based; how it was run: as §1
[12] = Selectivity index, ratio of IC50 for human HL-60 cells to IC50 for human HCT-116 cells by CellTiter Glo luminescent assay; assay type: functional

| SMILES | IC50 (HL-60 [1]) | viability at 10 µM (HL-60 [2]) | viability at 10 µM (HCT-116 [3]) | also measured |
| --- | --- | --- | --- | --- |
| C=C(CC)C(=O)c1ccc(OCC(=O)NC2CCN(S(=O)(=O)c3ccc([N+](=O)[O-])cc3)CC2)c(Cl)c1Cl | 2470 nM | 23% | 100% | – |
| C=C(CC)C(=O)c1ccc(OCC(=O)N2CCN(S(=O)(=O)C3CCCCC3)CC2)c(Cl)c1Cl | 2320 nM | 32% | 100% | – |
| C=C(CC)C(=O)c1ccc(OCC(=O)NCCNS(C)(=O)=O)c(Cl)c1Cl | 940 nM | 21% | 62% | – |
| C=C(CC)C(=O)c1ccc(OCC(=O)N2CCN(S(C)(=O)=O)CC2)c(Cl)c1Cl | 3390 nM | 24% | 68% | – |
| C=C(CC)C(=O)c1ccc(OCC(=O)N2CCN(S(=O)(=O)c3ccc([N+](=O)[O-])cc3)CC2)c(Cl)c1Cl | 3260 nM | 24% | 100% | – |
| C=C(CC)C(=O)c1ccc(OCC(=O)NCCNS(=O)(=O)c2ccc([N+](=O)[O-])cc2)c(Cl)c1Cl | 580 nM | 27% | 59% | – |
| C=C(CC)C(=O)c1ccc(OCC(=O)NC2CCN(S(=O)(=O)c3cc(Cl)ccc3OC)CC2)c(Cl)c1Cl | 700 nM | 16% | – | selectivity ratio [4]: 6; IC50 (SK-OV-3): 150 nM; selectivity ratio [5]: 2.93; selectivity ratio [6]: 16.3; selectivity ratio [7]: 1.28; IC50 (PC-3): 76 nM; selectivity ratio [8]: 1.13; selectivity ratio [9]: 9.27; IC50 (MRC5): 900 nM; selectivity ratio [10]: 11.8; IC50 (HCT-116 [11]): 790 nM; IC50 (U-87 MG): 307 nM; IC50 (A549): 55 nM; IC50 (MCF7): 97 nM |
| C=C(CC)C(=O)c1ccc(OCC(=O)NC2CCN(S(=O)(=O)c3ccc(OC)cc3OC)CC2)c(Cl)c1Cl | 860 nM | 11% | 90% | – |
| C=C(CC)C(=O)c1ccc(OCC(=O)NCCNS(=O)(=O)c2cc(Cl)ccc2OC)c(Cl)c1Cl | 1600 nM | 18% | 78% | – |
| C=C(CC)C(=O)c1ccc(OCC(=O)NC2CCN(S(C)(=O)=O)CC2)c(Cl)c1Cl | 3330 nM | 26% | 73% | – |
| C=C(CC)C(=O)c1ccc(OCC(=O)NC2CCN(S(=O)(=O)c3ccc(C)cc3)CC2)c(Cl)c1Cl | 980 nM | 25% | 100% | – |
| C=C(CC)C(=O)c1ccc(OCC(=O)NCCNS(=O)(=O)c2ccc(C)cc2)c(Cl)c1Cl | 2370 nM | 17% | 100% | – |
| C=C(CC)C(=O)c1ccc(OCC(=O)NCCNS(=O)(=O)C2CCCCC2)c(Cl)c1Cl | 1340 nM | 28% | 91% | – |
| C=C(CC)C(=O)c1ccc(OCC(=O)NC2CCN(S(=O)(=O)c3ccc(OC)cc3)CC2)c(Cl)c1Cl | 630 nM | 25% | 45% | selectivity ratio [4]: 14; IC50 (SK-OV-3): 309 nM; selectivity ratio [5]: 18.1; selectivity ratio [6]: 63.8; selectivity ratio [7]: 6.85; IC50 (PC-3): 112 nM; selectivity ratio [8]: 3.75; selectivity ratio [9]: 33.8; IC50 (MRC5): 4320 nM; selectivity ratio [10]: 38.6; IC50 (HCT-116 [11]): 1150 nM; IC50 (U-87 MG): 238 nM; IC50 (A549): 67 nM; IC50 (MCF7): 128 nM |
| C=C(CC)C(=O)c1ccc(OCC(=O)NC2CCN(S(=O)(=O)C3CCCCC3)CC2)c(Cl)c1Cl | 2940 nM | 41% | 61% | – |
| C=C(CC)C(=O)c1ccc(OCC(=O)N2CCN(S(=O)(=O)c3cc(Cl)ccc3OC)CC2)c(Cl)c1Cl | 1410 nM | 24% | 75% | – |
| C=C(CC)C(=O)c1ccc(OCC(=O)NC2CCN(S(=O)(=O)c3cccc4cccnc34)CC2)c(Cl)c1Cl | 970 nM | 34% | 84% | – |
| C=C(CC)C(=O)c1ccc(OCC(=O)N2CCN(S(=O)(=O)c3ccc(OC)cc3)CC2)c(Cl)c1Cl | 590 nM | 17% | 21% | selectivity ratio [4]: 0.45; IC50 (SK-OV-3): 219 nM; selectivity ratio [5]: 0.48; selectivity ratio [6]: 1.54; selectivity ratio [7]: 0.16; IC50 (PC-3): 24 nM; selectivity ratio [8]: 2; selectivity ratio [9]: 1.78; IC50 (MRC5): 100 nM; selectivity ratio [10]: 4.03; IC50 (HCT-116 [11]): 50 nM; Ratio IC50 [12]: 12; IC50 (U-87 MG): 207 nM; IC50 (A549): 64 nM; IC50 (MCF7): 56 nM |
| C=C(CC)C(=O)c1ccc(OCC(=O)NCCNS(=O)(=O)c2ccc(OC)cc2)c(Cl)c1Cl | 860 nM | 24% | 97% | – |
| C=C(CC)C(=O)c1ccc(OCC(=O)NCCNS(=O)(=O)c2ccc(OC)c(OC)c2)c(Cl)c1Cl | 3360 nM | 19% | 97% | – |
| C=C(CC)C(=O)c1ccc(OCC(=O)NCCNS(=O)(=O)c2ccc(OC)cc2OC)c(Cl)c1Cl | 2790 nM | 35% | 77% | – |
| C=C(CC)C(=O)c1ccc(OCC(=O)N2CCN(S(=O)(=O)c3ccc(C)cc3)CC2)c(Cl)c1Cl | – | 64% | 100% | – |
| C=C(CC)C(=O)c1ccc(OCC(=O)NC2CCN(S(=O)(=O)c3ccc(OC)c(OC)c3)CC2)c(Cl)c1Cl | 1310 nM | 25% | 99% | – |
| C=C(CC)C(=O)c1ccc(OCC(=O)NCCNS(=O)(=O)c2cccc3cccnc23)c(Cl)c1Cl | 1330 nM | 20% | 100% | – |
| C=C(CC)C(=O)c1ccc(OCC(=O)N2CCN(S(=O)(=O)c3ccc(OC)cc3OC)CC2)c(Cl)c1Cl | 3190 nM | 15% | 40% | – |
| C=C(CC)C(=O)c1ccc(OCC(=O)N2CCN(S(=O)(=O)c3ccc(OC)c(OC)c3)CC2)c(Cl)c1Cl | – | 100% | 89% | – |
| C=C(CC)C(=O)c1ccc(OCC(=O)N2CCN(S(=O)(=O)c3cccc4cccnc34)CC2)c(Cl)c1Cl | 2980 nM | 28% | 100% | – |
| COc1cccc2c1C(=O)c1c(O)c3c(c(O)c1C2=O)C[C@@](O)(C(=O)CO)C[C@@H]3O[C@H]1C[C@H](N)[C@H](O)[C@H](C)O1 [DOXORUBICIN] | 10 nM | – | – | IC50 (PC-3): 2 nM; IC50 (MRC5): 39 nM; IC50 (HCT-116 [11]): 90 nM; IC50 (U-87 MG): 90 nM; IC50 (A549): 56 nM; IC50 (MCF7): 120 nM |
